Source: PubChem (Broad Institute)
GASC1 inh = blocks human GASC-1 (KDM4C) demethylase activity; GST-KDM4C 2-372, H3K9me3 peptide, LANCE TR-FRET; inhibition, % at 12.5 µM; 0.15% of 96,000 active;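 active = mean replicate inhibition above about 25%, with at least 55% of replicates also reaching it, limit read from the data, passing the limit was not always enough; inconclusive = only one of those two conditions met; inactive = neither condition met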
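System – N-terminal GST-fused human GASC-1 (KDM4C) fragment, residues 2-372 · Input – enzyme final amount 10 nM · Technique – LANCE TR-FRET, Eu antibody, ULight-streptavidin, EDTA, ex 340 nm, em 618/671 nm · Medium – HEPES buffer, pH 7.5, plus ascorbate · Incubation – enzyme reaction 30 min, then detection 60 min, both room temperature · Reagent – H3K9me3 peptide with Fe(II)/2OG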
IDH1 R132H inh = inhibitors of human IDH1 R132H. O75874. IDH1 R132H reductase, diaphorase/resazurin fluorescence, 60 min. inhibition, % at 10 µM. 0.18% of 70,000 active. AID 624101; in the data active = inhibition above about 34%; inconclusive = no clear call, values can overlap the other calls; inactive = below about 11%;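 note: 0% = DMSO and 100% = no enzyme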
Target sequence (O75874 whole entry R132H): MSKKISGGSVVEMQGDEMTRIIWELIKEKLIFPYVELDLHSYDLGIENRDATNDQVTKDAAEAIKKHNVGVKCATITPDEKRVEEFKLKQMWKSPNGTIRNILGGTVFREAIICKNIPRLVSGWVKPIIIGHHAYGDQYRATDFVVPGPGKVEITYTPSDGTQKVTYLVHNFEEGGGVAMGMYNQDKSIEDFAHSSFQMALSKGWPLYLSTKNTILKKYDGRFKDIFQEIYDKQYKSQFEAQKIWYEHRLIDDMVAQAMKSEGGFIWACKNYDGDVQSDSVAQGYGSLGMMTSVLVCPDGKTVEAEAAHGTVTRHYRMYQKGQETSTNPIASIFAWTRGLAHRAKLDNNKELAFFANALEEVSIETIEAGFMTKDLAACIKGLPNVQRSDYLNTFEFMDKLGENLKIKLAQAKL
T cruzi growth-1 = blocks T. cruzi growth in NIH3T3 culture. T. cruzi beta-gal in NIH3T3, GalScreen luminescence, 90 h. inhibition, % at 8.34 µM. 5.9% of 77,000 active. AID 624255;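 active = mean inhibition above about 93%, with at least 55% of replicates each passing it, limit read from the data, passing the limit was not always enough; inconclusive = only one of those two conditions holds; inactive = neither condition holds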
T cruzi growth-2 = inhibitors of T. cruzi proliferation. 72% of 5,600 active. inhibition, % at 8.35 µM. T. cruzi beta-gal in NIH3T3, GalScreen luminescence, 90 h. shares compounds with T cruzi growth-1;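 active = mean replicate inhibition above about 95% and at least 55% of replicates individually reaching it, limit read from the data; inconclusive = only one of the two criteria is met; inactive = neither criterion is met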
T cruzi growth-3 = blocks T. cruzi growth in NIH3T3 host cells; T. cruzi beta-gal in NIH3T3, GalScreen luminescence, 90 h; shares compounds with T cruzi growth-1; 21% of 5,600 active; inhibition, % at 2.09 µM;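 active = mean inhibition above about 95%, with at least 55% of replicates also reaching it, limit read from the data; inconclusive = meets just one of the two conditions; inactive = meets neither condition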;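 note: plate controls were neutral control median for no effect and positive control median for full effect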
3T3 cytotox = NIH/3T3 (mouse) viability loss; shares compounds with T cruzi growth-1; 14% of 5,600 active; NIH/3T3 viability, CellTiter-Glo ATP luminescence, 90 h; cytotoxicity (signal decrease), % at 8.35 µM;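 active = mean signal decrease across replicates above about 35% based on untreated-well scatter, with enough replicates individually passing, limit read from the data; inconclusive = no rule stated though some were filed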;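 note: 0% = median of neutral control wells and 100% = median of positive control wells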
NIH3T3 tox 2 = NIH/3T3 (mouse) viability loss | shares compounds with T cruzi growth-1 | 56% of 5,600 active | inhibition, % at 24.9 µM | NIH/3T3 viability, CellTiter-Glo ATP luminescence, 90 h;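 active = mean loss of cell viability signal at or above a set limit, and enough replicates individually reaching it; inconclusive = meets only the mean limit or only the replicate share; inactive = meets neither condition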;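 note: 0% = median of neutral control wells and 100% = median of positive control wells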
An asterisk follows results filed as active; ? = inconclusive; / = no result shown. Shown is part of a subset that was picked to be rich in hits.

SMILES	GASC1 inh	IDH1 R132H inh	T cruzi growth-1	T cruzi growth-2	T cruzi growth-3	3T3 cytotox	NIH3T3 tox 2
C[C@H](CO)N1C[C@H](C)[C@@H](CN(C)C(=O)C2CCCCC2)Oc2ncc(/C=C/c3ccccc3)cc2C1=O	-2.7	0.1	113.2*	111.6*	67.7	-40.8	1.3
C[C@H](CO)N1C[C@H](C)[C@H](CN(C)C(=O)C2CC2)OCc2ccccc2-c2c(n(C)c3ccccc23)C1=O	1.6	-4.1	?	70.4	18.9	3.0	38.4*
C[C@H]1CCCCO[C@@H](CN(C)C(=O)NC2CCCCC2)[C@@H](C)CN([C@@H](C)CO)C(=O)c2cc(NC(=O)Nc3ccccc3)ccc2O1	-1.8	/	110.1*	110.6*	9.4	-17.8	-3.8
CC(=O)N[C@@H]1CC[C@H](CCNC(=O)C2CC2)O[C@H]1CO	5.6	0.6	11.7	/	/	/	/
C[C@@H]1CN([C@@H](C)CO)C(=O)c2cc(-c3cncnc3)cnc2O[C@H]1CN(C)C(=O)Nc1ccc2c(c1)OCO2	-0.3	3.3	97.5*	46.2	17.9	10.7	13.1
C[C@@H]1CN([C@H](C)CO)C(=O)c2cc(NC(=O)Nc3ccc(F)cc3)ccc2O[C@@H](C)CCCCO[C@@H]1CN(C)C(=O)NC1CCCCC1	4.5	0.1	54.8	/	/	/	/
O=C(C[C@H]1CC[C@H]2[C@@H](COC[C@H](O)CN2Cc2cc(F)ccc2F)O1)N[C@@H]1CCN(Cc2ccccc2)C1	-1.2	/	96.0*	80.3	57.6	1.2	?
N#C[C@H]1[C@@H](c2ccccc2C2=CCCC2)[C@H](CO)N1S(=O)(=O)c1cccc(F)c1	0.7	/	/	/	/	/	/
C[C@@H]1CCCCO[C@H](CN(C)S(=O)(=O)c2cccs2)[C@H](C)CN([C@@H](C)CO)C(=O)c2cc(NC(=O)Nc3ccc(F)cc3)ccc2O1	5.7	/	59.2	/	/	/	/
COCCN(C[C@H]1[C@H](c2ccccc2)[C@@H](CO)N1C(=O)C1CCC1)C(C)=O	-0.7	/	8.3	/	/	/	/
C[C@@H]1CCCCO[C@H](CN(C)S(=O)(=O)c2ccc(Cl)cc2)[C@@H](C)CN([C@@H](C)CO)C(=O)c2cc(NS(=O)(=O)c3ccc(F)cc3)ccc2O1	1.3	/	85.5	/	/	/	/
C[C@@H]1CN([C@H](C)CO)C(=O)c2cc(C3=CCCCC3)cnc2O[C@H]1CN(C)Cc1ccccc1C(=O)O	1.0	/	-43.8	/	/	/	/
Cc1noc(C)c1S(=O)(=O)N(C)C[C@H]1OCCCC[C@@H](C)Oc2ccc(NC(=O)Nc3ccc(C(F)(F)F)cc3)cc2C(=O)N([C@H](C)CO)C[C@@H]1C	-1.7	-0.6	109.5*	108.0*	101.9*	6.6	31.8*
COCC(=O)N(C)C[C@H]1Oc2ncc(-c3ccc(C#N)cc3)cc2C(=O)N([C@H](C)CO)C[C@H]1C	-1.3	-0.1	/	/	/	/	/
O=C(CS(=O)c1ccc(C(F)(F)F)cc1[N+](=O)[O-])Oc1ccc(C2CCCCC2)cc1 (stereo not given)	/	-0.2	/	/	/	/	/
C[C@@H]1CN([C@H](C)CO)C(=O)c2cc(C#CCN(C)C)cnc2O[C@H]1CN(C)Cc1cccc(F)c1	2.6	-1.3	-31.4	/	/	/	/
COCCNC(=O)C[C@@H]1C[C@@H]2c3cc(NC(=O)Nc4ccc(F)cc4)ccc3O[C@@H]2[C@H](CO)O1	1.7	0.3	13.1	/	/	/	/
C[C@@H]1CN([C@H](C)CO)S(=O)(=O)c2ccc(-c3ccccc3F)cc2O[C@H]1CN(C)Cc1ccncc1	0.2	0.4	116.3*	99.4*	105.1*	92.0*	103.3*
C[C@@H]1CN([C@H](C)CO)C(=O)c2cc(NC(=O)Cn3cnnn3)ccc2O[C@@H]1CN(C)Cc1ccc(Cl)c(Cl)c1	0.6	-0.4	14.3	/	/	/	/
CC1(C)CC(O)CC2(C)OC(=O)C=C12 (stereo not given)	/	0.2	/	/	/	/	/
N#C[C@@H]1[C@@H](c2ccccc2-c2ccccc2F)[C@H](CO)N1C(=O)C1CCC1	1.0	/	/	/	/	/	/
